Data reported in ChEMBL document CHEMBL1154616, “Synthesis and antitumor activity studies of some new fused 1,2,4-triazole derivatives carrying 2,4-dichloro-5-fluorophenyl moiety” (Eur J Med Chem, 2009).

Legend:
Type in all cases: functional
COLO 205 = experiment: Anticancer activity against human COLO205 cells after 48 hrs by sulforhodamine B assay; settings: COLO 205, 48 h
Outline: (§1)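 Full 60-cell-line panel, compounds tested over a five-log dose range. Cells are preincubated on microtiter plates, the agent is added, and cultures run 48 h. The end point is sulphorhodamine B protein staining. GI50 is taken as the concentration giving 50% growth inhibition relative to untreated control cells.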

NCI-H322M = experiment: Anticancer activity against human NCI-H322M cells after 48 hrs by sulforhodamine B assay; outline: as §1
KM12 = experiment: Anticancer activity against human KM12 cells after 48 hrs by sulforhodamine B assay; settings: KM12, 48 h; outline: as §1
SF-268 [1] = experiment: Anticancer activity against human SF268 cells after 48 hrs by sulforhodamine B assay; settings: SF-268, 48 h; outline: as §1
OVCAR-3 = experiment: Anticancer activity against human OVCAR-3 cells after 48 hrs by sulforhodamine B assay; settings: OVCAR-3, 48 h; outline: as §1
IGROV-1 = experiment: Anticancer activity against human IGROV1 cells after 48 hrs by sulforhodamine B assay; settings: IGROV-1, 48 h; outline: as §1
LOX IMVI = experiment: Anticancer activity against human LOXIMVI cells after 48 hrs by sulforhodamine B assay; outline: as §1
SF-539 = experiment: Anticancer activity against human SF539 cells after 48 hrs by sulforhodamine B assay; settings: SF-539, 48 h; outline: as §1
SF-268 [2] = experiment: Anticancer activity against human SF268 cells assessed as cell growth at 100 uM after 48 hrs by sulforhodamine B assay relative to control; settings: SF-268, 48 h, read-out: Activity
Outline: (§2)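 Three-cell-line prescreen (NCI-H460 lung, MCF7 breast, SF 268 CNS), each preincubated on microtiter plates. The agent is added at a single concentration and cultures are incubated 48 h. Growth is read by sulphorhodamine B protein staining and reported as percent growth of treated versus untreated control cells; negative values indicate cell kill.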

EKVX = experiment: Anticancer activity against human EKVX cells after 48 hrs by sulforhodamine B assay; outline: as §1
DU-145 = experiment: Anticancer activity against human DU145 cells after 48 hrs by sulforhodamine B assay; settings: DU-145, 48 h; outline: as §1
NCI-H522 = experiment: Anticancer activity against human NCI-H522 cells after 48 hrs by sulforhodamine B assay; settings: NCI-H522, 48 h; outline: as §1
T47D = experiment: Anticancer activity against human T47D cells after 48 hrs by sulforhodamine B assay
Outline: (§3)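 Cells from the 60-line full panel are preincubated on microtiter plates, then treated across a five-log dose range for 48 h. Growth is read with the protein-binding dye sulforhodamine B. GI50 is the concentration giving 50% growth inhibition relative to untreated control cells.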

[3] = Anticancer activity against human Hs 578T cells after 48 hrs by sulforhodamine B assay; outline: as §1
K562 = experiment: Anticancer activity against human K562 cells after 48 hrs by sulforhodamine B assay; settings: K562, 48 h; outline: as §1
Malme-3M = experiment: Anticancer activity against human MALME-3M cells after 48 hrs by sulforhodamine B assay; outline: as §1
ACHN = experiment: Anticancer activity against human ACHN cells after 48 hrs by sulforhodamine B assay; outline: as §1
CAKI-1 = experiment: Anticancer activity against human Caki1 cells after 48 hrs by sulforhodamine B assay; settings: CAKI-1, 48 h; outline: as §1
SK-MEL-28 = experiment: Anticancer activity against human SK-MEL-28 cells after 48 hrs by sulforhodamine B assay; settings: SK-MEL-28, 48 h; outline: as §1
SNB-75 = experiment: Anticancer activity against human SNB75 cells after 48 hrs by sulforhodamine B assay; settings: SNB-75, 48 h; outline: as §3
MCF7 [4] = experiment: Anticancer activity against human MCF7 cells after 48 hrs by sulforhodamine B assay; settings: MCF7, 48 h; outline: as §1
MDA-MB-231 = experiment: Anticancer activity against human MDA-MB-231 cells after 48 hrs by sulforhodamine B assay; settings: MDA-MB-231, 48 h; outline: as §1
SW-620 = experiment: Anticancer activity against human SW620 cells after 48 hrs by sulforhodamine B assay; settings: SW-620, 48 h; outline: as §3
SF-295 = experiment: Anticancer activity against human SF295 cells after 48 hrs by sulforhodamine B assay; settings: SF-295, 48 h; outline: as §1
SK-OV-3 = experiment: Anticancer activity against human SKOV3 cells after 48 hrs by sulforhodamine B assay; settings: SK-OV-3, 48 h; outline: as §1
UO-31 = experiment: Anticancer activity against human UO31 cells after 48 hrs by sulforhodamine B assay; settings: UO-31, 48 h; outline: as §3
NCI-H226 = experiment: Anticancer activity against human NCI-H226 cells after 48 hrs by sulforhodamine B assay; settings: NCI-H226, 48 h; outline: as §1
RXF 393 = experiment: Anticancer activity against human RXF393 cells after 48 hrs by sulforhodamine B assay; settings: RXF 393, 48 h; outline: as §1
A549 = experiment: Anticancer activity against human A549 cells after 48 hrs by sulforhodamine B assay; settings: A549, 48 h; outline: as §1
OVCAR-4 = experiment: Anticancer activity against human OVCAR4 cells after 48 hrs by sulforhodamine B assay; settings: OVCAR-4, 48 h; outline: as §1
NCI-H23 = experiment: Anticancer activity against human NCI-H23 cells after 48 hrs by sulforhodamine B assay; settings: NCI-H23, 48 h; outline: as §1
OVCAR-5 = experiment: Anticancer activity against human OVCAR5 cells after 48 hrs by sulforhodamine B assay; settings: OVCAR-5, 48 h; outline: as §1
U-251 = experiment: Anticancer activity against human U251 cells after 48 hrs by sulforhodamine B assay; settings: U-251, 48 h; outline: as §3
UACC-62 = experiment: Anticancer activity against human UACC62 cells after 48 hrs by sulforhodamine B assay; settings: UACC-62, 48 h; outline: as §3
NCI-H460 [5] = experiment: Anticancer activity against human NCI-H460 cells after 48 hrs by sulforhodamine B assay; settings: NCI-H460, 48 h; outline: as §1
NCI/ADR-RES = experiment: Anticancer activity against human NCI/ADR-RES cells after 48 hrs by sulforhodamine B assay; outline: as §1
MCF7 [6] = experiment: Anticancer activity against human MCF7 cells assessed as cell growth at 100 uM after 48 hrs by sulforhodamine B assay relative to control; settings: MCF7, 48 h, read-out: Activity; outline: as §2
HCT-15 = experiment: Anticancer activity against human HCT15 cells after 48 hrs by sulforhodamine B assay; settings: HCT-15, 48 h; outline: as §1
SNB-19 = experiment: Anticancer activity against human SNB19 cells after 48 hrs by sulforhodamine B assay; settings: SNB-19, 48 h; outline: as §1
UACC-257 = experiment: Anticancer activity against human UACC257 cells after 48 hrs by sulforhodamine B assay; settings: UACC-257, 48 h; outline: as §3
CCRF-CEM = experiment: Anticancer activity against human CCRF-CEM cells after 48 hrs by sulforhodamine B assay; outline: as §1
NCI-H460 [7] = experiment: Anticancer activity against human NCI-H460 cells assessed as cell growth at 100 uM after 48 hrs by sulforhodamine B assay relative to control; settings: NCI-H460, 48 h, read-out: Activity; outline: as §2
SN12C = experiment: Anticancer activity against human SN12C cells after 48 hrs by sulforhodamine B assay; outline: as §1
PC-3 = experiment: Anticancer activity against human PC3 cells after 48 hrs by sulforhodamine B assay; settings: PC-3, 48 h; outline: as §1
HT-29 = experiment: Anticancer activity against human HT-29 cells after 48 hrs by sulforhodamine B assay; settings: HT-29, 48 h; outline: as §1
[8] = Anticancer activity against human […] cells after 48 hrs by sulforhodamine B assay; outline: as §1
HL-60(TB) = experiment: Anticancer activity against human HL-60(TB) cells after 48 hrs by sulforhodamine B assay; settings: HL-60, 48 h
Outline: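 Run within the full 60-cell-line panel across a five-log dose range. GI50 was taken as the concentration causing 50% growth inhibition relative to untreated control cells.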

HCC 2998 = experiment: Anticancer activity against human HCC2998 cells after 48 hrs by sulforhodamine B assay; settings: HCC 2998, 48 h; outline: as §1
SR = experiment: Anticancer activity against human SR cells after 48 hrs by sulforhodamine B assay; outline: as §3
MOLT-4 = experiment: Anticancer activity against human MOLT4 cells after 48 hrs by sulforhodamine B assay; settings: MOLT-4, 48 h; outline: as §1
OVCAR-8 = experiment: Anticancer activity against human OVCAR8 cells after 48 hrs by sulforhodamine B assay; settings: OVCAR-8, 48 h; outline: as §1
MDA-MB-435 = experiment: Anticancer activity against human MDA-MB-435 cells after 48 hrs by sulforhodamine B assay; settings: MDA-MB-435, 48 h; outline: as §1
HOP-92 = experiment: Anticancer activity against human HOP92 cells after 48 hrs by sulforhodamine B assay; settings: HOP-92, 48 h; outline: as §1
TK-10 = experiment: Anticancer activity against human TK10 cells after 48 hrs by sulforhodamine B assay; settings: TK-10, 48 h; outline: as §3

Fc1cc(C2=Nn3c(nnc3-c3cc(F)c(Cl)cc3Cl)SC2)c(Cl)cc1Cl
GI50 (COLO 205): 19 µM
GI50 (NCI-H322M): 29.1 µM
GI50 (KM12): 28.5 µM
GI50 (SF-268 [1]): 18.5 µM
GI50 (OVCAR-3): 11.5 µM
GI50 (IGROV-1): 29.8 µM
GI50 (LOX IMVI): 21.6 µM
GI50 (SF-539): 18.9 µM
growth at 100 µM (SF-268 [2]): 26%
GI50 (EKVX): 24.6 µM
GI50 (DU-145): 36.6 µM
GI50 (NCI-H522): 24.2 µM
GI50 (T47D): 4.93 µM
GI50 [3]: 21.9 µM
GI50 (K562): 17.8 µM
GI50 (Malme-3M): 28.4 µM
GI50 (ACHN): 26.6 µM
GI50 (CAKI-1): 20.6 µM
GI50 (SK-MEL-28): 21.5 µM
GI50 (SNB-75): 26.2 µM
GI50 (MCF7 [4]): 16.8 µM
GI50 (MDA-MB-231): 13.4 µM
GI50 (SW-620): 22.6 µM
GI50 (SF-295): 20.3 µM
GI50 (SK-OV-3): 29.2 µM
GI50 (UO-31): 31.3 µM
GI50 (NCI-H226): 14.9 µM
GI50 (RXF 393): 23.2 µM
GI50 (A549): 23.7 µM
GI50 (OVCAR-4): 34.5 µM
GI50 (NCI-H23): 21.8 µM
GI50 (OVCAR-5): 56.8 µM
GI50 (U-251): 20.4 µM
GI50 (UACC-62): 13.3 µM
GI50 (NCI-H460 [5]): 17.6 µM
GI50 (NCI/ADR-RES): 27.4 µM
growth at 100 µM (MCF7 [6]): 44%
GI50 (HCT-15): 20.2 µM
GI50 (SNB-19): 22.7 µM
GI50 (UACC-257): 30.2 µM
GI50 (CCRF-CEM): 22 µM
growth at 100 µM (NCI-H460 [7]): 6%
GI50 (SN12C): 18.4 µM
GI50 (PC-3): 16.9 µM
GI50 (HT-29): 20.1 µM
GI50 [8]: 6 µM
GI50 (HL-60(TB)): 80.4 µM
GI50 (HCC 2998): 31.6 µM
GI50 (SR): 25.4 µM
GI50 (MOLT-4): 16.9 µM
GI50 (OVCAR-8): 26 µM
GI50 (MDA-MB-435): 27.8 µM
GI50 (HOP-92): 11.3 µM
GI50 (TK-10): 37.4 µM
